Most compounds without a hit are left out; they make up all but 4.8% or so of the library.
T cruzi inh: blocks replication of Trypanosoma cruzi; T. cruzi beta-gal in NIH3T3, luminescence, 90 h; inhibition, % (no concentration beside the values); 1.4% of 300,000 active;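 active means mean inhibition across valid replicates above about 55%, limit read from the data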;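 further: signal also drops with host cell toxicity which is not excluded here; higher percent means less beta-gal luminescence so fewer parasites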
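assay system = mouse NIH/3T3 fibroblasts infected with β-gal-expressing T. cruzi Tulahuen C4 | input = 5,000 NIH/3T3 host cells per well | buffer or medium = DMEM plus 2% FBS | timing = 3 h host attachment, then at least 90 h co-culture | measured by = GalScreen luminescence, 60 min | evaluation = luminescence reflecting intracellular parasite burden, expressed as percent inhibition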
CSC inhib: cancer stem cell inhibition; cancer stem cell-like cells viability, luminescence; inhibition, % at 7.5 µM; 1.1% of 300,000 active; in the data active means inhibition above about 75%; tested in HMLE shEcad cells
Efflux pump mplx: blocks antifungal efflux pumps in multiplex yeast assay; AID 485275; inhibition, % at 10 µM; 0.44% of 330,000 active; S. cerevisiae Candida pump triplex, Nile Red efflux;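 active means plate passing quality check with inhibition over a set limit, or well fluorescence over plate mean plus 4 SD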;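 further: Nile Red retained in pooled yeast measured as flow cytometry median fluorescence; higher means more Nile Red kept so more efflux inhibition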
SUMO Mot1 rescue: inhibitors of SUMOylation pathway: yeast Mot1-301 growth rescue | S. cerevisiae Mot1-301 growth rescue, ATP luminescence, 38.5C; percent above DMSO median, 100 means doubled | 1% of 320,000 active | growth rescue, % at 18.8 µM;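 active means every valid replicate shows activation above 250% relative to neutral control wells; inactive means the rest, any valid replicate at or below 250%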
WT yeast gro inh: growth inhibition of WT yeast, mitochondrial fusion screen; mitochondrial fusion phenotypic screen, WT strain; inhibition, % at 10 µM; 2.1% of 190,000 active; AID 1362; in the data active means inhibition above about 58%; tested in S. cerevisiae
Beta cell apopt: blocks beta cell apoptosis; 0.8% of 300,000 active; INS-1E cytokine-induced death, ATP luminescence, 48 h; percent of positive-control rescue, neutral wells zero; AID 435005; protection from apoptosis, % (concentration not given with the values);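 active means Every replicate reaches about 75%, or at least half do and their mean reaches it too, limit read from the data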;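 further: higher means more ATP so stronger rescue from cytokine killing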
Each line names hits and unclear results; the compound was inactive in the other large screens; ! = not active in a repeat.

CC(C)CC(=O)c1c[nH]c(C(=O)NCCCn2ccnc2)c1	none (no result: Beta cell apopt)
COc1ccc(OCC(O)CNCc2ccco2)cc1 (stereo not given)	WT yeast gro inh 72
Cc1cc(C)nc(N2N=C(C(F)(F)F)CC2=O)n1	none (no result: WT yeast gro inh)
O=C(COc1ccc(F)cc1)Nc1cc(S(=O)(=O)N2CCCCC2)ccc1N1CCCCC1	T cruzi inh 55 (no result: WT yeast gro inh)
CCOc1ccccc1OCCOCCN1CCN(Cc2ccccc2)CC1	T cruzi inh 61.4
Cc1cc(=O)c(C(=O)O)cn1Nc1ccc(F)cc1	none (no result: SUMO Mot1 rescue)
N=c1c(C(=O)NCc2ccc(F)cc2)cc2c(=O)n3ccccc3nc2n1Cc1cccnc1	T cruzi inh 69.8 (no result: Beta cell apopt)
O=C(Nc1cc(Cl)ccc1-n1cncn1)c1cc(S(=O)(=O)N2CCOCC2)ccc1F	none (no result: WT yeast gro inh)
COc1cccc(CC2(CO)CCCN(Cc3ccc(C)s3)C2)c1 (stereo not given)	T cruzi inh 58
CCc1ccc2[nH]c3nc(N/N=C/c4ccc(O)cc4O)nnc3c2c1	T cruzi inh 57, Beta cell apopt 108 (no result: WT yeast gro inh)
CN1CCN(/N=C/c2cccc(Cl)c2Cl)CC1	T cruzi inh 62.2 (no result: CSC inhib)
Cc1sc2ncnc(NCCc3ccc(S(N)(=O)=O)cc3)c2c1C	Beta cell apopt 92.9
CCOc1ccc(N=Nc2ccc(O)c3ncccc23)cc1	T cruzi inh 65.4, CSC inhib 103.0 (no result: WT yeast gro inh)
CNC(=S)N/N=C(\C)c1ccc(C(C)(C)C)cc1	WT yeast gro inh 75
COc1cccc(NC(=S)N2CCn3cccc3C2c2cccnc2)c1 (stereo not given)	T cruzi inh 76
O=C(C1=C[C@@H](C2CCCCC2)C[C@@H](OCc2ccc(CO)cc2)O1)N1CCN(Cc2ccc3c(c2)OCO3)CC1	WT yeast gro inh 76
COc1ccc(C(O)(C2CCCCC2)C(CN2CCOCC2)c2ccccc2)cc1 (stereo not given)	none (no result: WT yeast gro inh)
NC(=NCCCCCCN=C(N)/N=C(\N)Nc1ccc(Cl)cc1)/N=C(\N)Nc1ccc(Cl)cc1	T cruzi inh 55.8!, CSC inhib 78.2!, Beta cell apopt 119.7 (no result: WT yeast gro inh)
CC(CCc1ccccc1)NC(=O)CCCCCNc1nc(=S)[nH]c2ccccc12 (stereo not given)	none
COc1cc(S(=O)(=O)N2CCC(O)(c3cccc(C(F)(F)F)c3)CC2)ccc1-n1cnnn1	T cruzi inh 61
CC1CC(=O)N(CC(=O)NCc2ccc(F)cc2)c2ccccc2S1(=O)=O (stereo not given)	none (no result: WT yeast gro inh)
COc1ccc(NC(=O)[C@@H](NS(=O)(=O)c2cccc(Cl)c2)C(C)C)cc1S(=O)(=O)N1CCOCC1	none (no result: T cruzi inh, WT yeast gro inh)
Cc1ccccc1C(=O)c1cccn1CC(=O)NCCCN1CCCCC1	none (no result: CSC inhib, WT yeast gro inh)
O=C(/C=C/c1ccc(Cl)cc1Cl)N(Cc1ccc(Cl)cc1)C1CCS(=O)(=O)C1 (stereo not given)	WT yeast gro inh 59.4
O=C(NCc1ccccc1)c1cccc(COc2cccc(Cl)c2)c1	WT yeast gro inh 67
CCOc1ccc(CNC(=O)c2ccc(Sc3ccc(Cl)cc3)c(NC(C)=O)c2)cc1	none
Clc1ccc(CN2CCc3c([nH]c4ccccc34)C2)cc1Cl	CSC inhib 124 (no result: WT yeast gro inh)
CCOC(=O)N1CCN(S(=O)(=O)c2ccc(C(=O)NNc3nc4c(C)cc(C)cc4s3)cc2)CC1	CSC inhib 125.5, Beta cell apopt 96.9
COCCNC(=O)c1cc(-c2cccc(OC)c2)on1	none
CC(=O)c1ccc(N2CCC(c3cc(-c4ccc(Cl)cc4)n[nH]3)CC2)c([N+](=O)[O-])c1	T cruzi inh 74, CSC inhib 101
CCCC(=O)OCC(=O)NCc1ccc(Cl)cc1	none
Cc1cccc(/C=C2/Sc3ccc(C(=O)NCCCN4CCOCC4)cc3NC2=O)c1	CSC inhib 115 (no result: WT yeast gro inh)
COc1ccc(-c2nc(NC(C)=O)sc2-c2ccc(OC)cc2)cc1	none
O=C(OCCOc1cccc(Cl)c1)c1cc(S(=O)(=O)N2CCCCC2)ccc1N1CCOCC1	T cruzi inh 65 (no result: WT yeast gro inh)
OC(COc1ccc(CNCCc2ccc(C(F)(F)F)cc2)cc1)CN1CCCCC1 (stereo not given)	T cruzi inh 58.6
CCOC(=O)N1CCC(NS(=O)(=O)c2ccc3c(c2)oc(=O)n3C)CC1	none (no result: Beta cell apopt)
OC(CNCCc1ccc(C(F)(F)F)cc1)COc1ccc2ccccc2c1 (stereo not given)	CSC inhib 76.9
OCCN1CCN(CCCN2c3ccccc3Sc3ccc(C(F)(F)F)cc32)CC1	CSC inhib 85.5

High-throughput results from PubChem BioAssay.
